This is a sample that favours compounds with a hit; in the whole collection about 4% have one here.
hiPSC survival = enhancers of single-cell hiPSC survival, primary screen, ATPlite luminescence; 100% = ROCK inhibitor wells, 0% = DMSO; survival enhancement, % at 20 µM; 360,000 tested, 0.044% active; AID 602274, 2012; in the data active = survival enhancement above about 18%;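 note: cells exposed to compounds for 16 hours before the ATP read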
GRIN3A LBD mod = binders of NR3A ligand-binding domain, primary screen, biophysical, differential scanning fluorimetry, uHTS | Glutamate receptor ionotropic, NMDA 3A (GRIN3A) ligand-binding domain | NR3A LBD differential scanning fluorimetry, Tm shift; 0% = protein alone, 100% = glycine-bound protein | Tm shift relative to glycine control, % at 25 µM | 340,000 tested, 2.5% active | AID 1259313, 2017;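 active = melting temperature shift of at least 10% of the positive control shift, at one fixed dose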
SENP1 FRET inh = human SENP1 catalytic domain inhibitors, primary screen, biochemical, FRET, uHTS; Sentrin-specific protease 1 (Homo sapiens), Q9P0U3; recombinant SENP1 catalytic domain, CyPet-SUMO1-YPet FRET cleavage; inhibition, % at 10 µM; 360,000 tested, 0.21% active; AID 624204, 2012;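 active = inhibition at least 30% at 10 µM, raw YFP signal under a set limit, fluorescence ratio 0.5 to 1.5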
Target sequence (Q9P0U3 419-644 limits assumed): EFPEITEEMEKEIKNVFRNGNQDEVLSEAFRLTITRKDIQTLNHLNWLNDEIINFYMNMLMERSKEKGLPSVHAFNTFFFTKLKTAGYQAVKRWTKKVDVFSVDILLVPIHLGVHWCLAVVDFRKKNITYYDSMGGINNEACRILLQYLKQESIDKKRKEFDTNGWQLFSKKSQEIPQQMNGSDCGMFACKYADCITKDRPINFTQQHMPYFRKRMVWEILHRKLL
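Controls: no-enzyme wells low, DMSO-plus-enzyme wells high control. Test system: human recombinant His6-tagged SENP1 catalytic domain enzyme. Reagent: SFCypet-SUMO1-SFYpet FRET protein substrate, 25 nM final. Doses: one dose per compound, 10 µM, 0.5% DMSO. Detection: FRET, CFP and YFP emission. Timing: 50 min reaction at room temperature.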
FAS-TE inh = FAS thioesterase domain inhibitors, primary screen, biochemical, fluorescence intensity, uHTS. Fatty acid synthase (Homo sapiens), P49327. recombinant FAS-TE, OMFH fluorogenic substrate, fluorescence endpoint. inhibition, % at 15 µM. 360,000 tested, 0.67% active;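 active = compounds whose normalised, plate-corrected inhibition of enzyme fluorescence in the single-dose primary screen is 50% or more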
H9c2 protect = cardioprotection against H2O2-induced cell death, primary screen, uHTS, H9c2 cells, ATPLite luminescence | H9c2 cardiomyocytes, H2O2 injury protection, 2 h | protection from H2O2 cell death, % at 20 µM | 360,000 tested, 0.63% active | AID 588492, 2011;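 active = compounds giving at least 50% protection of heart cells from peroxide-induced death in the single-dose screen, raw or plate-pattern-corrected value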
Arrestin-AP2 inh = inhibitors of beta-arrestin/AP2 binding, primary screen, biochemical, GPCR trafficking, flow cytometry | FITC-arrestin peptide / GST-AP2 beads; AP2 beta2 appendage carries R879A mutation | inhibition, % at 10 µM | 340,000 tested, 0.31% active;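 active = inhibition above a set limit, near 3 SD of compounds lacking own fluorescence, cut at about 54% in these data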
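system = GST-tagged AP2 beta2-adaptin appendage (R879A) on 4 µm glutathione beads | reagent = FITC-labelled arrestin peptide probe, 50 nM final | schedule = compound with beads 12 min RT, then probe 1 h RT | signal = HyperCyt-sampled flow cytometry, FL1 channel, ex 488/em 535 nm | read-out = percent response from loss of bead-bound FITC fluorescence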
Numbers stand for hits; – = inactive; · = no result given.

SMILES	hiPSC survival	GRIN3A LBD mod	SENP1 FRET inh	FAS-TE inh	H9c2 protect	Arrestin-AP2 inh
Cc1cc(C(=O)N/N=C/c2ccc3ccccc3c2)n[nH]1	–	–	–	–	–	–
CCOC(=O)[C@]12CCCC=C1N(Cc1ccco1)C(=O)[C@H](CC(=O)NCc1cccc(C(F)(F)F)c1)C2	–	·	–	–	·	·
COc1cc2nc(CN(C)Cc3nc4ccccc4c(=O)[nH]3)[nH]c(=O)c2cc1OC	–	–	–	–	55	–
Cc1ccc(-c2ccnc(=S)[nH]2)cc1	–	10	–	–	–	–
O=C(Nc1ccc(F)cc1)Nc1cc(OCC(F)(F)F)cc(OCC(F)(F)F)c1	–	27	–	–	–	–
CCCn1nc(C(=O)Nc2nc(-c3ccccn3)cs2)c2ccccc2c1=O	–	–	–	–	86	–
CC(=O)N1CCc2cc(NC(=O)C3(C)CCN3CCc3ccccc3)ccc21 (stereo not drawn)	–	·	–	–	–	·
CCOC(=O)C1=C(c2ccccc2)N=c2s/c(=C\c3cccc(O)c3)c(=O)n2C1c1cccs1 (stereo not drawn)	–	14	–	–	–	–
C[C@]12CC[C@H](O)CC1=CCC1C2CC[C@@]2(C)C1CC[C@@H]2NCc1ccccc1 (stereo partly drawn)	–	·	–	–	–	·
COc1ccc(/C=N/NC(=O)c2nc(Cl)c(Cl)c(N)c2Cl)cc1COc1ccc(F)cc1F	–	10	–	–	–	–
COc1ccccc1NC(=O)CSc1nnc(Cn2c(=O)sc3ccccc32)n1C	–	–	–	–	–	–
CCOc1ccc(CNC(=S)N/N=C/c2cccnc2)cc1	–	–	–	–	–	–
CCOc1ccc(Br)cc1S(=O)(=O)Nc1ccc(NC(=O)c2ccccc2F)cc1	–	–	–	–	–	–
CCCCCCCCN1C(=O)[C@H](CC(=O)NCc2cccc(C(F)(F)F)c2)C[C@@]2(C(=O)OC)CC(C)(C)CC=C12	·	·	–	·	·	·
COc1cc(N=c2ssnc2Cl)c(OC)cc1Cl	–	19	–	–	–	–
O=C(O)c1ccccc1NS(=O)(=O)c1cccc(-n2sc3ccccc3c2=O)c1	–	–	–	–	64	–
CC1(C(=O)NCCC(F)(F)F)Cc2c(-c3ccccc3)ccnc2O1 (stereo not drawn)	–	·	–	–	–	·
CCOc1ccccc1C(=O)Nc1ccccc1C(N)=O	–	–	–	–	–	–
Cc1ccc(C(=O)NCCc2sc(C)nc2C)cc1	–	–	–	–	–	–
NS(=O)(=O)c1ccc(Nc2nc(-c3cccc([N+](=O)[O-])c3)cs2)cc1	–	17	–	–	–	–
O=[N+]([O-])c1cccc(-c2cc(-c3cc(Br)ccc3O)[nH]n2)c1	–	13	–	–	–	–
O=c1[nH]c2ccccc2c2ccccc12	–	–	–	–	71	–
CC(=O)c1ccc(N2CCN(C(=O)C3CCCN(c4ncnc5c4nc4n5CCCCC4)C3)CC2)cc1 (stereo not drawn)	–	–	–	–	55	–
CC(=O)C(Cl)C(=O)Nc1ccccc1 (stereo not drawn)	–	–	–	–	–	–
CCc1sc(C(=O)Nc2ccc(NC(C)=O)cc2)cc1C	–	11.1	–	–	–	–
SMILES	hiPSC survival	GRIN3A LBD mod	SENP1 FRET inh	FAS-TE inh	H9c2 protect	Arrestin-AP2 inh
CCC(C)Nc1nc(-c2ccc3c(c2)NC(=O)CO3)cs1 (stereo not drawn)	–	–	–	–	–	–
C[C@@H]1CN([C@@H](C)CO)C(=O)CCCn2nncc2CO[C@@H]1CN(C)S(=O)(=O)c1cccc(F)c1	–	·	–	–	–	·
COc1cc(C(C)=O)ccc1OCC(=O)N1CCCC1c1ccc2c(c1)OCCCO2 (stereo not drawn)	–	·	–	–	–	·
COc1cc(/C=C2\SC(=Nc3ccc(O)cc3)NC2=O)cc(OC)c1O	–	13	–	–	–	–
COc1ccc(C(=O)Nc2cc(-c3ccc(C)cc3)no2)cc1	–	11	–	–	–	–
COc1cccc(/C=N/NC(=O)CNC(=O)c2ccc3c(c2)OCCO3)c1O	–	–	–	–	66	–
O=C1C2C3C=CC(CC3)C2S(=O)(=O)C2C3C=CC(CC3)C12 (stereo not drawn)	–	·	–	–	–	·
COc1ccc(NC(=O)c2ccc(CN3CCN(c4ccccc4)CC3)cc2)cc1	–	–	–	–	–	–
Cc1ccc(-n2nc3ccc(NC(=O)/C=C/c4ccco4)cc3n2)cc1	–	24	–	–	–	–
COc1cc(/C=c2\s/c(=C(/C#N)C(=O)N3CCCC3)n(-c3ccccc3)c2=O)ccc1O	–	–	–	–	58	–
COc1ccc(/C=N\NC(=O)c2cc(O)c(O)c(O)c2)cc1COc1ccc(C(=O)OCC(C)C)cc1	–	77	–	–	53	–
CCN1C(=O)[C@H]2[C@@H](c3ccccc3)N3C(=O)N(c4cccc(F)c4)C(=O)[C@@]3(CC(C)C)[C@H]2C1=O	–	–	–	–	–	–
CCN(CC)CCn1nc2c3c(cccc3c1=O)-c1ccccc1-2	–	–	–	–	–	–
O=C(Nc1cc(S(=O)(=O)N2CCCCC2)ccc1O)c1ccccc1NS(=O)(=O)c1ccc(F)c(F)c1	–	28	–	–	–	–
CCN(CC)CCNC(Cc1ccccc1)c1cccc(OC)c1 (stereo not drawn)	–	13	–	–	–	–
O=C(NC1CC1)c1ccc(NS(=O)(=O)c2ccc(F)cc2)cc1	–	27	–	–	–	–
Cc1ccc(CCNC(=O)C2CCC(CNc3c(N4CCC(C)CC4)c(=O)c3=O)CC2)cc1 (stereo not drawn)	–	–	–	–	–	–
COc1cc(/C=C(\C#N)c2nc3ccccc3[nH]2)ccc1Oc1ccc([N+](=O)[O-])cn1	–	–	–	–	76	–
Cc1cc(C(=O)N/N=C/c2ccc(OCc3ccccc3)cc2)c(C)o1	–	14	–	–	–	–
Cc1ccc(C(=O)Nc2cccc(NC(=O)c3cccs3)c2)c(C)c1	–	–	–	–	–	–
Cc1ccc(S(=O)(=O)N2C[C@H]3[C@H]4C(=O)N(c5ccccc5)C(=O)[C@H]4CC(=O)[C@H]3[C@@H]2c2ccc(Cl)cc2)cc1	–	·	–	–	–	·
CC1(C)CC(=O)C=C(c2ccc(-c3cccc4c3sc3ccccc34)cc2)C1=O	–	·	–	–	–	·
CC(C)=NNc1cnnc2ccc([N+](=O)[O-])cc12	–	·	–	–	56	·
CCC1(c2ccc(F)cc2)NC(=O)N(CC(=O)Nc2ccc(-c3nc4ccc(C)cc4s3)cc2)C1=O (stereo not drawn)	–	11	–	–	–	–
